# Publication PMC6118327 (Biochimica et biophysica acta. Biomembranes, 2017)
# Changes are numbered by the printed parent chain. pIC50: −log10 of the molar value. “And” between values parts separate entries of the source, which are not always exact repeats. Equal entries are not always repeated.
# Tests used:
# Format in all cases: biochemical
# mUCP3 = molecular target: T1, mUCP3 (Mus musculus, UniProt P56501); settings: 15 mol% AA
# T1 sequence (P56501 1-308): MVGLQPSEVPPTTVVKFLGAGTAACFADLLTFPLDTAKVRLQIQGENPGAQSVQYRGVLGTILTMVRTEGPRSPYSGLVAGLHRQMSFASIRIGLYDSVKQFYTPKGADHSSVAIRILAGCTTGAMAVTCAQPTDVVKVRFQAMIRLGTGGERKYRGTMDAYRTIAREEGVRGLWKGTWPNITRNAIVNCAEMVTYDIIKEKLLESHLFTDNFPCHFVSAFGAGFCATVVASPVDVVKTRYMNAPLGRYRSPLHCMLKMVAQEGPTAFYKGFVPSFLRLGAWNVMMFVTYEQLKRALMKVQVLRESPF
# Procedure, shortened: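 Recombinant mouse protein reconstituted into DOPC/DOPE/CL (45:45:10) liposomes. Bilayers formed at 1.5 mg/ml lipid, 6 μg protein/mg lipid, AA 10 or 15 mol%. Run in 50 mM Na₂SO₄/10 mM MES/10 mM Tris/0.6 mM EGTA, pH 7.35, 32°C. I/V recorded −50 to +50 mV, including with 2 mM ATP. G from linear fit at 0 mV gives relative conductance. IC50 and maximum inhibition come from a four-parameter logistic fit. AA-dependence tested at 1 mM ATP, 2 mM ADP, 5 mM AMP. Mean ± SD, ≥3 experiments.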
# mUCP1 = molecular target: T2, mUCP1 (Mus musculus, UniProt P12242); settings: 15 mol% AA, curve fitting
# T2 sequence (P12242 1-307): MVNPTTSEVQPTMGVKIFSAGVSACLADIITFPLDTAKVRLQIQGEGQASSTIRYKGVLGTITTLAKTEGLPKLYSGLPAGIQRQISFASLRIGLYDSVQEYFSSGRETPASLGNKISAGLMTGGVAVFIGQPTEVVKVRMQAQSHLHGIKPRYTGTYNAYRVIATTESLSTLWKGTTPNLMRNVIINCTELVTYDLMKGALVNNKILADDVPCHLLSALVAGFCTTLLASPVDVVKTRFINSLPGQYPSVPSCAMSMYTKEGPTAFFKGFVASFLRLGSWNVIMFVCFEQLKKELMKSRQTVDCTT
# Procedure, shortened: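 Inclusion-body mouse protein reconstituted into DOPC/DOPE/CL (45:45:10) proteoliposomes. Planar bilayers made at 1.5 mg/ml lipid, AA 10 or 15 mol% in the lipid solution, sulfate/MES/Tris/EGTA buffer pH 7.35, 32°C. I/V swept −50 to +50 mV; G at zero voltage from linear fit, normalised to AA-only and UCP+AA membranes. Titrations of nucleotides or phosphate fitted by four-parameter logistic for IC50 and maximum inhibition. AA comparison used 1 mM ATP, 2 mM ADP, 2 mM AMP. Mean ± SD, ≥3 experiments.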
# mUCP3 R278L = molecular target: T3, mUCP3 R278L (Mus musculus, UniProt P56501, R278L); assay: Relative conductance of UCP3 mutant in planar bilayer membranes; settings: 3 mM ammonium-phosphate-dibasic; 15 mol% AA
# T3 sequence (P56501 1-308 R278L): T1 sequence (P56501 1-308) with R278L
# mUCP3 R184T = molecular target: T4, mUCP3 R184T (Mus musculus, UniProt P56501, R184T); assay: as above; settings: 3 mM ammonium-phosphate-dibasic; 15 mol% AA
# T4 sequence (P56501 1-308 R184T): T1 sequence (P56501 1-308) with R184T
# mUCP3R84Q = molecular target: T5, mUCP3R84Q (Mus musculus, UniProt P56501, R84Q); assay: Relative conductance of UCP3 mutant in planar bilayer membranes; settings: 3 mM ammonium-phosphate-dibasic; 15 mol% AA
# T5 sequence (P56501 1-308 R84Q): T1 sequence (P56501 1-308) with R84Q
# Procedure, shortened: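 Arginine point mutants made by site-directed mutagenesis, expressed in E. coli Rosetta and reconstituted like wild type. Planar DOPC/DOPE/CL (45:45:10) bilayers carried 15 mol% AA; buffer pH 7.35, 32°C. Relative conductance compared with wild type after nucleotide addition: UCP1 mutants 5 mM ATP, ADP or AMP; UCP3 mutant 2 mM ATP, 4 mM ADP or 8 mM AMP. Mean ± SD, ≥3 experiments.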
smiles,measurement,setting,value
"O=P(O)(O)O [Pi, inorganic phosphate]",maximum inhibition of mUCP3 by Pi,mUCP3; curve fitting,~ 60%
same,extent of inhibition at high inhibitor concentration,"mUCP3; DOPC/DOPE/CL membranes, pH 7.35, 32°C",only partial inhibition
same,pIC50,"mUCP3; read-out: IC50 of Pi inhibition, curve fitting",~3.00 and 3.00
same,IC50 of mUCP1 inhibition by Pi compared with mUCP3,mUCP1,similar
same,maximum inhibition of mUCP1 by Pi compared with mUCP3,mUCP1,similar
same,effect of mutation on inhibition by phosphate,mUCP3 R278L,none of the arginine mutations had any effect
same,effect of mutation on inhibition by phosphate,mUCP3 R184T,none of the arginine mutations had any effect
same,effect of mutation on inhibition by phosphate,mUCP3R84Q,none of the arginine mutations had any effect
